For one data set, the system named is NCI-H1299. Kind of data set: Inhibition of tumorsphere formation in human H1299 cells assessed as reduction in side population ratio at 0.25 to 1 uM by PI/Hoechst 33342 staining based flow cytometry. It counts as functional, cell-based. (In flow cytometry, cells or beads pass a laser one at a time.)
In data set [1] the target is Casein kinase II subunit alpha' (Homo sapiens) (UniProt P19784). Put plainly: Inhibition of full length recombinant human CK2alpha2 at 1 uM using RRRDDDSDDD as substrate measured after 40 mins in presence of [gamma33P]ATP by scintillation counting method relative to control.
Data set [2] addresses Casein kinase II subunit alpha (Homo sapiens) (UniProt P68400). Kind of data set: Inhibition of full length recombinant human CK2alpha1 at 1 uM using RRRDDDSDDD as substrate measured after 40 mins in presence of [gamma33P]ATP by scintillation counting method relative to control.
Data set [3] concerns A549. Put plainly: Induction of apoptosis in human A549 cells assessed as increase in Bim protein expression at 0.25 to 1 uM after 24 hrs by Western blot analysis. It counts as functional, cell-based. A digest of the protocol: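 A549 or H1299 cells exposed to the indicated concentrations for 24 h. Protein extracts then immunoblotted for apoptosis-pathway proteins (Bcl2, Bim, cleaved caspase 3).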
(In general: In western blotting, separated proteins are transferred to a membrane and probed.)

Data set [4] deals with A549. Kind of data set: Downregulation of KLF4 in human A549 cells at 0.25 to 1 uM by Western blot analysis. Format: functional, cell-based.
In data set [5] the target is CDK6/cyclin D3 (Homo sapiens) (UniProt P30281+Q00534). Kind of data set: Inhibition of recombinant full-length human CDK6/cyclinD3 at 1 uM using histone H1 as substrate measured after 40 mins in presence of [gamma33P]ATP by scintillation counting method relative to control. It counts as protein-complex assay. Summed up: (§1)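 Percent inhibition of kinase activity at a single compound concentration, measured by the outsourced Eurofins KinaseProfiler panel. Values are the mean of two independent experiments.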

In data set [6] the target is Ribosomal protein S6 kinase alpha-4 (Homo sapiens) (UniProt O75676). Put plainly: Inhibition of recombinant human MSK2 (2 to end residues) at 1 uM using GRPRTSSFAEGKK as substrate measured after 40 mins in presence of [gamma33P]ATP by scintillation counting method relative to control.
Sequence of Ribosomal protein S6 kinase alpha-4 (Homo sapiens) (O75676 whole entry, looked up): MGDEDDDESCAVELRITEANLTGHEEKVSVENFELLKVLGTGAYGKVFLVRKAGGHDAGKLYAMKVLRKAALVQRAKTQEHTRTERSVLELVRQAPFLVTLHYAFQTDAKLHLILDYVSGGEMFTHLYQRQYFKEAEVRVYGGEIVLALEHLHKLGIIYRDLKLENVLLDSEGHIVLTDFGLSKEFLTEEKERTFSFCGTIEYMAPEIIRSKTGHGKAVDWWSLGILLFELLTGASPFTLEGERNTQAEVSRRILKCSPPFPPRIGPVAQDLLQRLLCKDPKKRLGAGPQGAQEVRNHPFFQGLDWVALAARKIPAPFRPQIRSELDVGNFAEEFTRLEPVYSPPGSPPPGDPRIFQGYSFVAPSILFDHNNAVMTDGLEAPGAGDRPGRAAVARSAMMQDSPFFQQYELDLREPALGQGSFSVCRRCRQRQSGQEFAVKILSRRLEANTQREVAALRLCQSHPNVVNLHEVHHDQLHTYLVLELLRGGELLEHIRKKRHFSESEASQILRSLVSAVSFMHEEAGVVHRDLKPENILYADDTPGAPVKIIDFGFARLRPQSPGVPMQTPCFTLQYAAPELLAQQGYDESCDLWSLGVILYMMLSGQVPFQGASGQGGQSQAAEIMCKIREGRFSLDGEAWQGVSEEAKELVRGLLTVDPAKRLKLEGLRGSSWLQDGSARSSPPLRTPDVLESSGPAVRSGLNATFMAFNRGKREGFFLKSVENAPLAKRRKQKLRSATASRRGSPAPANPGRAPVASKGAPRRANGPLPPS
Data set [7] has as its target Serine/threonine-protein kinase 17B (Homo sapiens) (UniProt O94768). Put plainly: Inhibition of recombinant full-length human DRAK2 at 1 uM using KKRPQRRYSNVF as substrate measured after 120 mins in presence of [gamma33P]ATP by scintillation counting method relative to control.
Data set [8] is described as follows: Intrinsic clearance in Sprague-Dawley rat liver microsomes at 2 uM in presence of NADPH measured up to 1 hr by HPLC analysis. Format: ADME, Microsome.
Data set [9] deals with A549. Kind of data set: Induction of apoptosis in human A549 cells assessed as early apoptotic cells at 0.25 uM after 48 hrs by AnnexinV-FITC/PI staining-based flow cytometric analysis (reference value: 2.91%). Format: functional.
The target in data set [10] is Phosphatidylinositol 4-phosphate 5-kinase type-1 alpha (Homo sapiens) (UniProt Q99755). Kind of data set: Inhibition of recombinant full-length human PIP5K1alpha at 1 uM using phosphatidylinositol 4-phosphate as substrate measured after 40 mins by HTRF assay relative to control. For orientation: TR-FRET usually uses a lanthanide donor and a delayed reading to cut background.

Data set [11] addresses Serine/threonine-protein kinase 35 (Homo sapiens) (UniProt Q8TDR2). Put plainly: Inhibition of full length recombinant human CLIK1 at 1 uM using RSRSRSRSRSRSRSR as substrate measured after 40 mins in presence of [gamma33P]ATP by scintillation counting method relative to control.
Data set [12] deals with Ephrin type-A receptor 4 (Homo sapiens) (UniProt P54764). Kind of data set: Inhibition of recombinant human EphA4 (601 to 892 residues) at 1 uM using poly(Glu, Tyr) 4:1 as substrate measured after 40 mins in presence of [gamma33P]ATP by scintillation counting method relative to control. A digest of the protocol: (§2)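 Single-point inhibition at 1 µM was measured in the Eurofins KinaseProfiler panel. Values are the mean of two independent experiments.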
Sequence of Ephrin type-A receptor 4 (Homo sapiens) (P54764 whole entry, the tested form may be a part): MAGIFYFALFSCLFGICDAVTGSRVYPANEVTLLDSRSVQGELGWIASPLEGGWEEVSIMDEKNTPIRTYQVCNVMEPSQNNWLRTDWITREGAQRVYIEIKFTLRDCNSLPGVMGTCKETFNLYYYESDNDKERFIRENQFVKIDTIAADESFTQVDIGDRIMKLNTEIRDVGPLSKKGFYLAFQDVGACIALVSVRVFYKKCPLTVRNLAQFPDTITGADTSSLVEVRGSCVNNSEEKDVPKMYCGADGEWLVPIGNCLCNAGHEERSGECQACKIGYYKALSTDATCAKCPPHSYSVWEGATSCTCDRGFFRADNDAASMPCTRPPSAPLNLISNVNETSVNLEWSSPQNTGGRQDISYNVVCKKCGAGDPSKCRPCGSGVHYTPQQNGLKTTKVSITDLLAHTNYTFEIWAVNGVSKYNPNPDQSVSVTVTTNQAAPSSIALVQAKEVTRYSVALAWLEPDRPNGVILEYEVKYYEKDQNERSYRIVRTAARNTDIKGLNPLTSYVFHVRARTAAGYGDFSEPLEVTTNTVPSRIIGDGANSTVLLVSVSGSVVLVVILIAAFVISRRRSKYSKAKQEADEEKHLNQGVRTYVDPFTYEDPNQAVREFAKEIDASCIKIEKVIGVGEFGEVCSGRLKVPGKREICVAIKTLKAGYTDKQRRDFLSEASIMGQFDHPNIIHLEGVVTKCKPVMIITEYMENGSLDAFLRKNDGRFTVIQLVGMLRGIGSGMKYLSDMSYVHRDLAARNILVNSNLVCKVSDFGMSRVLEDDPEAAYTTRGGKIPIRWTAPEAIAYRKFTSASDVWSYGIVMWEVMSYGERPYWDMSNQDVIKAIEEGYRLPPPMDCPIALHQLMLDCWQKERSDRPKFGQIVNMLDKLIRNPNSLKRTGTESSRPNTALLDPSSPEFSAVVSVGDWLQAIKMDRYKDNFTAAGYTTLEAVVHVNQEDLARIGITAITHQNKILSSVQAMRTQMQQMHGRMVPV

Data set [13] deals with Serine/threonine-protein kinase tousled-like 2 (Homo sapiens) (UniProt Q86UE8). Kind of data set: Inhibition of human TLK2 (387 to end residues) at 1 uM using casein as substrate measured after 40 mins in presence of [gamma33P]ATP by scintillation counting method relative to control. A digest of the protocol:
as §1

Data set [14] has as its target Protein kinase C delta type (Homo sapiens) (UniProt Q05655). Put plainly: Inhibition of recombinant human PKCdelta (2 to end residues) at 1 uM using ERMRPRKRQGSVRRR as substrate measured after 40 mins in presence of [gamma33P]ATP by scintillation counting method relative to control.
Data set [15] has as its target Platelet-derived growth factor receptor alpha (Homo sapiens) (UniProt P16234). Put plainly: Inhibition of recombinant human PDGFRalpha (550 to end residues) at 1 uM using poly[Glu:Tyr] (4:1) as substrate measured after 40 mins in presence of [gamma33P]ATP by scintillation counting method relative to control.
The target of data set [16] is Death-associated protein kinase 3 (Homo sapiens) (UniProt O43293). Kind of data set: Inhibition of recombinant human ZIPK (1 to 290 residues) at 1 uM using KKLNRTLSFAEPG as substrate measured after 40 mins in presence of [gamma33P]ATP by scintillation counting method relative to control. Summed up: as §2
For data set [17], the target named is Protein kinase C zeta type (Homo sapiens) (UniProt Q05513). Kind of data set: Inhibition of recombinant human PKCzeta (2 to end residues) at 1 uM using ERMRPRKRQGSVRRRV as substrate measured after 40 mins in presence of [gamma33P]ATP by scintillation counting method relative to control. Summed up:
as §2

The target of data set [18] is Wee1-like protein kinase (Homo sapiens) (UniProt P30291). Put plainly: Inhibition of recombinant human Wee1 (214 to end residues) at 1 uM using LSNLYHQGKFLQTFCGSPLYRRR as substrate measured after 40 mins in presence of [gamma33P]ATP by scintillation counting method relative to control.
For data set [19], the target named is Mitogen-activated protein kinase kinase kinase 10 (Homo sapiens) (UniProt Q02779). Kind of data set: Inhibition of recombinant human MLK2 (1 to 449 residues) at 1 uM using myelin basic protein as substrate measured after 40 mins in presence of [gamma33P]ATP by scintillation counting method relative to control.
Data set [20] deals with Mitogen-activated protein kinase kinase kinase 9 (Homo sapiens) (UniProt P80192). Kind of data set: Inhibition of recombinant human MLK1 (134 to 414 residues) at 1 uM using casein as substrate measured after 40 mins in presence of [gamma33P]ATP by scintillation counting method relative to control.
Sequence of Mitogen-activated protein kinase kinase kinase 9 (Homo sapiens) (P80192 whole entry, looked up, the tested form may be a part): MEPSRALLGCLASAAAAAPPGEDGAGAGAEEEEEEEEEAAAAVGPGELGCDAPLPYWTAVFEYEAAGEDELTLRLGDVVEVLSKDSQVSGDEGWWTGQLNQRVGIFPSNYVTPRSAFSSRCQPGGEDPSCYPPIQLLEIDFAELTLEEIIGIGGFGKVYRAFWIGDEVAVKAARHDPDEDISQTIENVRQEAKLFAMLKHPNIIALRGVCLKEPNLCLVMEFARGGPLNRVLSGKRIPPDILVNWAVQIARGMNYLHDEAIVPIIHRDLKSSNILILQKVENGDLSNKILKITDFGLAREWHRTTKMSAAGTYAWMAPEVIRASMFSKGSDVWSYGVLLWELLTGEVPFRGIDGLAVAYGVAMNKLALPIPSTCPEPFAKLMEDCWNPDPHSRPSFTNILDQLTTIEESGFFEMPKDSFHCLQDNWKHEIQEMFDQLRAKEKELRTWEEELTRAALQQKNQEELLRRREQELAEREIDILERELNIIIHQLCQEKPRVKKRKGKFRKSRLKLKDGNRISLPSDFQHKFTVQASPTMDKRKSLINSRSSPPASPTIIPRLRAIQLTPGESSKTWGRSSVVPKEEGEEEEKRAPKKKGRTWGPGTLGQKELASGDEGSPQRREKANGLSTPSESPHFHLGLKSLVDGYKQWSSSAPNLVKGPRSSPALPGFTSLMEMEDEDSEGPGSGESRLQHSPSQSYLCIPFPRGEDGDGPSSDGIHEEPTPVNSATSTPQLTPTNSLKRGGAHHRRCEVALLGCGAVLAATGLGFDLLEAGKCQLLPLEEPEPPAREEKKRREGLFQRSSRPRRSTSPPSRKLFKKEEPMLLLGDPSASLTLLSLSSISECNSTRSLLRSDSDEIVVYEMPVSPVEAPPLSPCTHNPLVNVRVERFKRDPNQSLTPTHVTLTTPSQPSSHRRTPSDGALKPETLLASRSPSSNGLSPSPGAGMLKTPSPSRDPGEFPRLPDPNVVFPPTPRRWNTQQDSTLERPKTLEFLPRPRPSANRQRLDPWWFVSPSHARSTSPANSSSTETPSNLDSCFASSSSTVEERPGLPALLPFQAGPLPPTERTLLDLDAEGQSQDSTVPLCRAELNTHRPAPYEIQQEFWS
Data set [21] addresses FKBP12A/mTOR (Homo sapiens) (UniProt P62942+P42345). Put plainly: Inhibition of recombinant full-length human mTOR/FKBP12 at 1 uM measured after 40 mins in presence of [gamma33P]ATP by scintillation counting method relative to control. It counts as protein-complex assay.
Data set [22] has as its target Protein-tyrosine kinase 2-beta (Homo sapiens) (UniProt Q14289). Put plainly: Inhibition of recombinant full-length human Pyk2 at 1 uM using poly(Glu, Tyr) 4:1 as substrate measured after 40 mins in presence of [gamma33P]ATP by scintillation counting method relative to control.

The source made the active and inactive calls. No cut-off for these calls is given here.

Sequence of Protein-tyrosine kinase 2-beta (Homo sapiens) (Q14289 whole entry, looked up): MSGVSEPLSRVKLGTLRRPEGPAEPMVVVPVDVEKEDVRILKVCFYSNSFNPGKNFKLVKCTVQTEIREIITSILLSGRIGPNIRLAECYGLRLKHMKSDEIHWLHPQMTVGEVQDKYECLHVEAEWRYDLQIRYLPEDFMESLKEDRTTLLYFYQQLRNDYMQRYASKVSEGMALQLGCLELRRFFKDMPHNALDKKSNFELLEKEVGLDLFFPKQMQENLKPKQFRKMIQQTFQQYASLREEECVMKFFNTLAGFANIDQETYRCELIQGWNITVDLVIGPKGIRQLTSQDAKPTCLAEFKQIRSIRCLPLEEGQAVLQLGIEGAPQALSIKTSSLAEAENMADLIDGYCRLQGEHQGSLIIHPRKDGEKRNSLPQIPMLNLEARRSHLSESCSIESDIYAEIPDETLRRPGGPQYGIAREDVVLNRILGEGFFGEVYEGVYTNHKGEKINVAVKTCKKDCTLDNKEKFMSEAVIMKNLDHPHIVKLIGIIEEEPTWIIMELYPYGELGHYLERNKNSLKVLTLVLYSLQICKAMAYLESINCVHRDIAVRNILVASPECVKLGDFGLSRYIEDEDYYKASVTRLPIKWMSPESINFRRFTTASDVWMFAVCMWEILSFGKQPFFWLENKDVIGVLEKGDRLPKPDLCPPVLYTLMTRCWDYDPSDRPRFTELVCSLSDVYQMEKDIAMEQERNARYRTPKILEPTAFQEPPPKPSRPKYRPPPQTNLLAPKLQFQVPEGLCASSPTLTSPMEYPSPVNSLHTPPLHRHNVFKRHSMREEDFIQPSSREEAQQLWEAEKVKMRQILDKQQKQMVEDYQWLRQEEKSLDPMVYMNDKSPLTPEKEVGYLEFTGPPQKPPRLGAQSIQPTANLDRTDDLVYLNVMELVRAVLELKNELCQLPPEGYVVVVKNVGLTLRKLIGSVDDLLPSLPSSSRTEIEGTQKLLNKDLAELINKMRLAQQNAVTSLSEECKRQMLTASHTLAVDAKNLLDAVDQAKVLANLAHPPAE
Sequence of Protein kinase C delta type (Homo sapiens) (Q05655 whole entry, looked up): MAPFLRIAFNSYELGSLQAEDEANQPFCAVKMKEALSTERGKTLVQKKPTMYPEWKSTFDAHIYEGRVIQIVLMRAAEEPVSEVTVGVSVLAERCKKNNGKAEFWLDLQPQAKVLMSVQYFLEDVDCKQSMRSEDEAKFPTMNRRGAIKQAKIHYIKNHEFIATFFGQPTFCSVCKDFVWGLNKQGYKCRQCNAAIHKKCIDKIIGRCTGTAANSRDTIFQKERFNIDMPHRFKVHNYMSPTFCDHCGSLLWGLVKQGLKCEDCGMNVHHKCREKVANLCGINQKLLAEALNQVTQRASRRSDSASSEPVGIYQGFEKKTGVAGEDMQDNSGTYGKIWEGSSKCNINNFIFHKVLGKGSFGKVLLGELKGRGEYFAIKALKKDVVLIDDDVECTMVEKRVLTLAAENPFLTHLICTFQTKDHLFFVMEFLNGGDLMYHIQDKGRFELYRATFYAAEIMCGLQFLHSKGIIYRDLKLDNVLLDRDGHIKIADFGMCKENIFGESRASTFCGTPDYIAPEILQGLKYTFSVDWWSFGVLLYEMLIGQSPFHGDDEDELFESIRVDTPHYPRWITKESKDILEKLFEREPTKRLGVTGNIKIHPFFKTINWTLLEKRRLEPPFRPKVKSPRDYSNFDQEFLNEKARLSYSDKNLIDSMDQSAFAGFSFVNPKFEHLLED
Sequence of Serine/threonine-protein kinase 35 (Homo sapiens) (Q8TDR2 whole entry, the tested form may be a part): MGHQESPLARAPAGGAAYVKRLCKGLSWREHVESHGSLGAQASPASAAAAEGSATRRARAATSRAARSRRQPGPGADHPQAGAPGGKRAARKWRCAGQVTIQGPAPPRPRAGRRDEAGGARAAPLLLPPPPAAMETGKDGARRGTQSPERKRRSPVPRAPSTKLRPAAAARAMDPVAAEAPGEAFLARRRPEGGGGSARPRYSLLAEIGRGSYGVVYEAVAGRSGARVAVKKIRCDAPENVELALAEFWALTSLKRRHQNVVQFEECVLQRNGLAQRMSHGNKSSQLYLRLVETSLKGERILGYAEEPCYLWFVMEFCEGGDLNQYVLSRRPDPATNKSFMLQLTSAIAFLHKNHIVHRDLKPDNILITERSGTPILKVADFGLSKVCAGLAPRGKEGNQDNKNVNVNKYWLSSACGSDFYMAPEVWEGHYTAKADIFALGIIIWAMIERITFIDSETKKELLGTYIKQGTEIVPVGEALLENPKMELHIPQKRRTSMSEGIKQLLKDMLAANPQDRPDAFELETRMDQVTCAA

The term inhibition denotes the drop in the measured response relative to a control, in per cent. Regarding `CN(C)C(=O)c1cc2cnc(Nc3ccc(NC(=O)CCCCCCCN=C=S)cc3)nc2n1C1CCCC1`, the inhibition result in the data set on NCI-H1299 is “Active”. For the same molecule, the inhibition in data set [1] is -4%; in [2], -5%; in [5], 79%; in data set [6] it was 6%; in data set [7] it was -8%; in data set [10], 30%. In addition, the inhibition was 14% in data set [11]; 1% in [12]; 8% in data set [13]; 8% in [14]; 7% in data set [15]; 1% in [16]. Further, the inhibition is 1% in data set [17]; 8% in data set [18]; 65% in data set [19]; 34% in data set [20]; -6% in data set [21]; 46% in data set [22]. The result in the data set with A549 [3] and in the data set on A549 [4] was Active. Besides, the CLH in data set [8] was 57 µL/min/mg. The Activity in the data set on A549 [9] amounted to 1.76%.

Values taken from ChEMBL document CHEMBL4376814, “Novel cyclin-dependent kinase 9 (CDK9) inhibitor with suppression of cancer stemness activity against non-small-cell lung cancer” (Eur J Med Chem, 2019).
